Experimental findings from article PMC7032160 (Asian Journal of Pharmaceutical Sciences, 2017) are described below.

Data set [1] can be described thus: Pharmacokinetic study in rats after oral administration of JDR or gemcitabine. Type of data set: in vivo. Particulars: male, Wistar, rat, plasma, 50 mg/kg. The essentials: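 Twelve male Wistar rats (180–220 g) were fasted 12 h and randomized into two groups (n = 6). Each received one oral dose: prodrug at gemcitabine-equivalent 50 mg/kg or parent drug 50 mg/kg. Blood was drawn at 0.083–48 h (prodrug) or 0.25–24 h (parent) into heparinized THU-treated tubes and spun 3000 × g 15 min; plasma was kept at −80 °C. Analysis was UPLC–MS/MS MRM, with noncompartmental parameters.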

Data set [2] is classed as in vitro ADME, rat. Conditions: for Concentration founded: n = 3. An outline of the steps: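 QC samples (n = 3) were spiked into THU-pretreated rat plasma at low, mid and high levels: 15, 125, 3200 ng/ml prodrug and 12, 125, 3200 ng/ml parent drug. 50 µl plasma was protein-precipitated with methanol plus didanosine IS and centrifuged. Extracts were held in the autosampler at 10 °C for 8 h before UPLC–MS/MS. Read-outs were found concentration and relative error.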

Like-named read-outs stand apart in the source and are kept apart here.

The Cmax is the maximum level reached in the sampled fluid or tissue. As usually defined, the Tmax is the time from dosing to the highest level. As usually defined, the half-life is the time needed for the level to fall by half in the phase considered. Lower therefore signals rapid decline. In data set [1], `Nc1ccn([C@@H]2O[C@H](CO)[C@@H](O)C2(F)F)c(=O)n1` [Gemcitabine] registered a Cmax of 1180 ± 47.1 ng/mL. The Tmax in data set [1] was 1.5 ± 0.9 h. The same compound had a half-life in data set [1] of 2.61 ± 1.1 h. In addition, the RE% in data set [2] (autosampler rack at 10 °C for 8 h, High QC) is given as −6.4%; in data set [2] (autosampler rack at 10 °C for 8 h, Low QC), 0.9%; in data set [2] (autosampler rack at 10 °C for 8 h, Mid QC), 9.1%; in data set [2] (rat plasma, bench-top (20 °C for 1 h), High QC), −8.9%; in data set [2] (rat plasma, bench-top (20 °C for 1 h), Low QC), −4.8%; in data set [2] (rat plasma, bench-top (20 °C for 1 h), Mid QC), 7.8%. Further, the RE% was −0.1% in data set [2] (rat plasma, freezing at -80 °C for 2 months, High QC); −2.1% in data set [2] (rat plasma, freezing at -80 °C for 2 months, Low QC); 4.3% in data set [2] (rat plasma, freezing at -80 °C for 2 months, Mid QC); −7.3% in data set [2] (rat plasma, three freeze/thaw cycles (-80 to 20 °C), High QC); −2.0% in data set [2] (rat plasma, three freeze/thaw cycles (-80 to 20 °C), Low QC); 7.4% in data set [2] (rat plasma, three freeze/thaw cycles (-80 to 20 °C), Mid QC). Moreover, the Concentration founded in data set [2] (rat plasma, bench-top (20 °C for 1 h), High QC (added 3200.00 ng/ml)) came out at 2915.15 ± 95.7 ng/mL; in data set [2] (rat plasma, bench-top (20 °C for 1 h), Mid QC (added 125.00 ng/ml)), 134.78 ± 1.6 ng/mL; in data set [2] (rat plasma, freezing at -80 °C for 2 months, Mid QC (added 125.00 ng/ml)) it was 130.38 ± 10.6 ng/mL.
